From PubChem BioAssay AID624338 (The Scripps Research Institute Molecular Screening Center, 2012)
One block for each compound: values may come before it. Active and inactive are the calls of the source.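 Rule for the calls: active = inhibition of a cysteine-free insulin-degrading enzyme mutant that persists after dilution, so judged irreversible; inactive = inhibition weakens or vanishes on dilution, so reversible.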

Target: Insulin-degrading enzyme (Homo sapiens) (UniProt P14735)
Assay: reversibility of cysteine-free IDE inhibition, late-stage follow-up, mechanism study for IDE inhibitor project, biochemical, cysteine-free mutant, FRET1 substrate, round 2 (AID 624338)
Details: recombinant CF-IDE, FRET1 substrate fluorescence, reversibility by dilution
Procedure, shortened: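 Test system: cysteine-free insulin-degrading enzyme (CF-IDE). Amount: 1 nM enzyme. Repeats: each concentration in triplicate. Controls: DMSO-only wells as 100%, enzyme-free wells as 0%. Also added: FRET1 peptide substrate at 1 µM. Incubation: room temperature reaction. Medium: pH 7.4 buffer. Compound dosing: 10-point semilog dilution series, nominal top dose 100 µM.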

Sequence of Insulin-degrading enzyme (Homo sapiens) (P14735 whole entry, looked up): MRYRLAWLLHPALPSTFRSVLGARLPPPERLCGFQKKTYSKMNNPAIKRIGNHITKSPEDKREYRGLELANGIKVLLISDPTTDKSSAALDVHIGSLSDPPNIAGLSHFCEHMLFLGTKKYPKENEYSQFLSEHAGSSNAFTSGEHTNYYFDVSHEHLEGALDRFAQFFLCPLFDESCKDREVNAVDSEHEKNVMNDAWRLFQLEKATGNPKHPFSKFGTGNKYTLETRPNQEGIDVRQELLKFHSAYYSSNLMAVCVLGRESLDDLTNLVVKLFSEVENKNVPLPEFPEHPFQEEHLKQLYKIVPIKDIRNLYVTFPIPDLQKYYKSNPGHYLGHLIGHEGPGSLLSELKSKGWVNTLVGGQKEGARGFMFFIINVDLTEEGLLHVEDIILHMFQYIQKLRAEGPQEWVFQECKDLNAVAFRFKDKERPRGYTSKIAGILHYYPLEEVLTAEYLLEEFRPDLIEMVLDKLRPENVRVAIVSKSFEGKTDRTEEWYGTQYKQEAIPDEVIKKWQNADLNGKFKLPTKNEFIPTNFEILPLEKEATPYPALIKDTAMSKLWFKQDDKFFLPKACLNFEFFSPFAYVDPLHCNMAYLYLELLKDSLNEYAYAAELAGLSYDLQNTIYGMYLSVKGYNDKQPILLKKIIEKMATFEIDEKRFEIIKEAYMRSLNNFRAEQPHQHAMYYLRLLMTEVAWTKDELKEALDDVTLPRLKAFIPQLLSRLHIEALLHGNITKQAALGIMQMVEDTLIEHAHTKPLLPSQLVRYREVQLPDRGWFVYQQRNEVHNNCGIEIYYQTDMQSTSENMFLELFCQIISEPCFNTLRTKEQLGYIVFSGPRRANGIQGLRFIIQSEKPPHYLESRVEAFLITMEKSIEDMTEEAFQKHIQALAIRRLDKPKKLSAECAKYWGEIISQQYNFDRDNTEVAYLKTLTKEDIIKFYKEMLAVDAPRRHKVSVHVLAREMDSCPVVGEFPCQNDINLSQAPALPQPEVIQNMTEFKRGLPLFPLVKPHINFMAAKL

Compound: c1ccc(-c2nnc(SCc3nc4ccccc4[nH]3)n2Cc2ccco2)nc1
- outcome: inactive

Compound: CCOc1ccc(C(=O)N2CCN(C(=O)C3COc4ccccc4O3)CC2)cc1 (stereo not given)
- outcome: inactive

Compound: Cc1nc(COc2ccc(C(=O)N3CCN(C(=O)C4COc5ccccc5O4)CC3)cc2)cs1 (stereo not given)
- outcome: inactive

Compound: Clc1ccc(COCc2nnc(SCc3nc4ccccc4[nH]3)n2Cc2ccco2)cc1
- outcome: inactive

Compound: COc1cc(C(=O)N2CCN(C(=O)C3COc4ccccc4O3)CC2)cc(Cl)c1OC (stereo not given)
- outcome: inactive

Compound: Cc1ccc(COCc2nnc(SCc3nc4ccccc4[nH]3)n2Cc2ccco2)cc1
- outcome: inactive

Compound: COc1ccc(C(=O)N2CCN(C(=O)C3CC(=O)N(c4ccccc4)C3)CC2)cc1OC (stereo not given)
- outcome: inactive

Compound: COc1ccc(C(=O)N2CCN(C(=O)COc3ccc(C)cc3)CC2)cc1OC
- outcome: inactive

Compound: COc1ccc(C(=O)N2CCN(C(=O)COc3ccccc3)CC2)cc1OC
- outcome: inactive

Compound: COc1ccc(C(=O)N2CCN(C(=O)CCc3c[nH]c4ccccc34)CC2)cc1OC
- outcome: inactive

Compound: COc1ccc(OCC(=O)N2CCN(C(=O)c3ccc(OC)c(OC)c3)CC2)cc1
- outcome: inactive

Compound: O=C(c1ccc(Oc2ccccc2)cc1)N1CCN(C(=O)C2COc3ccccc3O2)CC1 (stereo not given)
- outcome: inactive

The next lines start with the values.

- outcome: inactive
Compound: CC(=O)Nc1ccccc1C(=O)N1CCN(C(=O)C2COc3ccccc3O2)CC1 (stereo not given)

- outcome: inactive
Compound: c1coc(Cn2c(SCc3nc4ccccc4[nH]3)nnc2-c2cccs2)c1

- outcome: inactive
Compound: O=C(c1ccc(OCC2CCCO2)cc1)N1CCN(C(=O)C2COc3ccccc3O2)CC1 (stereo not given)

- outcome: inactive
Compound: COc1ccc(C(=O)N2CCN(C(=O)C3COc4ccccc4O3)CC2)cc1 (stereo not given)

- outcome: inactive
Compound: c1coc(Cn2c(SCc3nc4ccccc4[nH]3)nnc2-c2cnccn2)c1

- outcome: inactive
Compound: COc1cccc(C(=O)N2CCN(C(=O)C3COc4ccccc4O3)CC2)c1 (stereo not given)

- outcome: inactive
Compound: c1coc(Cn2c(SCc3nc4ccccc4[nH]3)nnc2-c2ccco2)c1

- outcome: inactive
Compound: O=C(c1ccc(Oc2ccc(F)cc2)cc1)N1CCN(C(=O)C2COc3ccccc3O2)CC1 (stereo not given)

- outcome: inactive
Compound: O=C(c1ccc2nc(C(F)(F)F)[nH]c2c1)N1CCN(C(=O)C2COc3ccccc3O2)CC1 (stereo not given)

- outcome: inactive
Compound: Cc1ccc(-c2nnc(SCc3nc4ccccc4[nH]3)n2Cc2ccco2)cc1

- outcome: inactive
Compound: c1ccc(-c2nnc(SCc3nc4ccccc4[nH]3)n2Cc2ccco2)cc1

- outcome: inactive
Compound: COc1ccc(C(=O)N2CCN(C(=O)C(c3ccccc3)c3ccccc3)CC2)cc1OC

- outcome: inactive
Compound: COc1ccc(C(=O)N2CCN(C(=O)COc3ccc(Cl)cc3)CC2)cc1OC
